Results on 18 compounds are retold here after ChEMBL document CHEMBL1136290, “Concise synthesis and biological activities of 2alpha-alkyl- and 2alpha-(omega-hydroxyalkyl)-20-epi-1alpha,25-dihydroxyvitamin D3” (2003).

SMILES strings stand for the structures.

Assay [1] has as its target T1, Vitamin D3 receptor (Bos taurus) (UniProt Q28037).
T1 sequence (whole entry): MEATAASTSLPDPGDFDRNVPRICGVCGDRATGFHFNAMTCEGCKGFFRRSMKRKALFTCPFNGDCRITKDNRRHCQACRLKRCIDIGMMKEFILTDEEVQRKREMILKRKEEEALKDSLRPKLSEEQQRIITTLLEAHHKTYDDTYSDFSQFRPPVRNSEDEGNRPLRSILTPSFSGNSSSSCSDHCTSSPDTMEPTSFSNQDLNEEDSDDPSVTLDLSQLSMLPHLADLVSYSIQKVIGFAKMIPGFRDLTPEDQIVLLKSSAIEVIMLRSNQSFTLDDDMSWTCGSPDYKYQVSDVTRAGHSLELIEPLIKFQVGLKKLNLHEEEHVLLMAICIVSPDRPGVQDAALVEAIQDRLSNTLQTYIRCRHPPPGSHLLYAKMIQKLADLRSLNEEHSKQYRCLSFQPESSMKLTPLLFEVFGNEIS
As to the kind of experiment: Binding affinity at bovine thymus Vitamin D3 receptor relative to 1-alpha,25-Dihydroxyvitamin D3.

Assay [2] deals with HL-60. Description: In vitro induction of HL-60 cell differentiation. The format is functional, Homo sapiens. Further details: reference not given here. The procedure, abridged:
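HL-60 differentiation was scored by the NBT reduction method.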

The compound `C=C1/C(=C\C=C2/CCC[C@]3(C)[C@@H]([C@@H](C)CCCC(C)(C)O)CC[C@@H]23)C[C@@H](O)[C@H](CCC)[C@@H]1O` displayed a relative binding affinity (RBA) in assay [1] of 119. The compound also yielded a Potency in assay [2] of 1750.

`C=C1/C(=C\C=C2/CCC[C@]3(C)[C@@H]([C@H](C)CCCC(C)(C)O)CC[C@@H]23)C[C@@H](O)[C@H](CCCO)[C@@H]1O` registered a relative binding affinity (RBA) in assay [1] of 300. Also, in assay [2], the Potency is 240.

In assay [1], `C=C1/C(=C\C=C2/CCC[C@]3(C)[C@@H]([C@@H](C)CCCC(C)(C)O)CC[C@@H]23)C[C@@H](O)[C@H](C)[C@@H]1O` showed a relative binding affinity (RBA) of 1200. The Potency in assay [2] worked out at 9688.

The compound `C=C1/C(=C\C=C2/CCC[C@]3(C)[C@@H]([C@H](C)CCCC(C)(C)O)CC[C@@H]23)C[C@@H](O)[C@H](CCC)[C@@H]1O` showed a relative binding affinity (RBA) in assay [1] of 20. The compound further registered a Potency in assay [2] of 44.

`C=C1/C(=C\C=C2/CCC[C@]3(C)[C@@H]([C@@H](C)CCCC(C)(C)O)CC[C@@H]23)C[C@@H](O)[C@H](CCCO)[C@@H]1O` registered a relative binding affinity (RBA) in assay [1] of 370. The compound also returned a Potency in assay [2] of 4900.

In turn, `C=C1/C(=C\C=C2/CCC[C@]3(C)[C@@H]([C@@H](C)CCCC(C)(C)O)CC[C@@H]23)C[C@@H](O)[C@H](CCCCO)[C@@H]1O` showed a relative binding affinity (RBA) in assay [1] of 183. Moreover, the Potency in assay [2] is on record as 3910.

`C=C1/C(=C\C=C2/CCC[C@]3(C)[C@@H]([C@@H](C)CCCC(C)(C)O)CC[C@@H]23)C[C@@H](O)[C@H](CCCC)[C@@H]1O` came in with a relative binding affinity (RBA) in assay [1] of 33. The compound also came in with a Potency in assay [2] of 2300.

In the case of `C=C1/C(=C\C=C2/CCC[C@]3(C)[C@@H]([C@H](C)CCCC(C)(C)O)CC[C@@H]23)C[C@@H](O)[C@H](CCO)[C@@H]1O`, the relative binding affinity (RBA) in assay [1] turned out to be 70. Also, the Potency in assay [2] is listed as 86.

In assay [1], `C=C1/C(=C\C=C2/CCC[C@]3(C)[C@@H]([C@H](C)CCCC(C)(C)O)CC[C@@H]23)C[C@@H](O)[C@H](CC)[C@@H]1O` returned a relative binding affinity (RBA) of 40. This compound displayed a Potency in assay [2] of 106.

As for `C=C1/C(=C\C=C2/CCC[C@]3(C)[C@@H]([C@H](C)CCCC(C)(C)O)CC[C@@H]23)C[C@@H](O)[C@H](C)[C@@H]1O`, the relative binding affinity (RBA) in assay [1] was determined as 400. The compound further had a Potency in assay [2] of 258.

Regarding `C=C1/C(=C\C=C2/CCC[C@]3(C)[C@@H]([C@@H](C)CCCC(C)(C)O)CC[C@@H]23)C[C@@H](O)[C@H](CCO)[C@@H]1O`, the relative binding affinity (RBA) in assay [1] turned out to be 320. Moreover, the Potency in assay [2] is 4030.

As for `C=C1/C(=C\C=C2/CCC[C@]3(C)[C@@H]([C@H](C)CCCC(C)(C)O)CC[C@@H]23)C[C@@H](O)[C@H](CO)[C@@H]1O`, the relative binding affinity (RBA) in assay [1] came to 20. In addition, the Potency in assay [2] was determined as 10.

Take `C=C1/C(=C\C=C2/CCC[C@]3(C)[C@@H]([C@H](C)CCCC(C)(C)O)CC[C@@H]23)C[C@@H](O)C[C@@H]1O` [CALCITRIOL]: the relative binding affinity (RBA) in assay [1] was 100. For the same compound, the Potency in assay [2] was found to be 100.

As to `C=C1/C(=C\C=C2/CCC[C@]3(C)[C@@H]([C@H](C)CCCC(C)(C)O)CC[C@@H]23)C[C@@H](O)[C@H](CCCCO)[C@@H]1O`, the relative binding affinity (RBA) in assay [1] came to 120. This compound showed a Potency in assay [2] of 460.

Regarding `C=C1/C(=C\C=C2/CCC[C@]3(C)[C@@H]([C@@H](C)CCCC(C)(C)O)CC[C@@H]23)C[C@@H](O)C[C@@H]1O`, the relative binding affinity (RBA) in assay [1] was 400. In assay [2], this compound yielded a Potency of 3571.

For the compound `C=C1/C(=C\C=C2/CCC[C@]3(C)[C@@H]([C@@H](C)CCCC(C)(C)O)CC[C@@H]23)C[C@@H](O)[C@H](CC)[C@@H]1O`, the relative binding affinity (RBA) in assay [1] was 150. Moreover, in assay [2], the Potency stood at 4200.

`C=C1/C(=C\C=C2/CCC[C@]3(C)[C@@H]([C@@H](C)CCCC(C)(C)O)CC[C@@H]23)C[C@@H](O)[C@H](CO)[C@@H]1O` showed a relative binding affinity (RBA) in assay [1] of 190. Moreover, in assay [2], the Potency was 570.

`C=C1/C(=C\C=C2/CCC[C@]3(C)[C@@H]([C@H](C)CCCC(C)(C)O)CC[C@@H]23)C[C@@H](O)[C@H](CCCC)[C@@H]1O`: in assay [1], the relative binding affinity (RBA) worked out at 8. This compound had a Potency in assay [2] of 74.
